Data as given in ChEMBL document CHEMBL2417391, “Additional cytotoxic pyridoacridine alkaloids from the ascidian Cystodytes violatinctus and biogenetic considerations” (J Nat Prod, 2013).

How the values were obtained:
Type in all cases: functional, cell-based
[1] = test system: A-375; assay: Cytotoxicity against human A375 cells after 48 hrs by MTT assay; conditions: A-375, 48 h
Method in brief: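 A375 melanoma cells grown in RPMI complete medium with 10% FBS, 2 mM L-glutamine, penicillin/streptomycin. Seeded 20 × 10^3 cells/well, adhered overnight, then exposed 48 h to serial dilutions from 10−10 to 10−4 M (from 10−2 M DMSO stock) in triplicate. MTT 1 mg/mL added for 3 h, formazan dissolved in 2-propanol/HCl, absorbance 540 nm; IC50 from sigmoidal dose–response fit.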

[2] = test system: SW480; assay: Cytotoxicity against human SW480 cells after 48 hrs by MTT assay; conditions: SW480, 48 h
Method in brief: (§1)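 Colon lines HCT116 and SW480 kept in DMEM with 10% FBS, 2 mM L-glutamine, penicillin/streptomycin. 20 × 10^3 cells/well seeded, overnight adhesion, then 48 h treatment at 10−10 to 10−4 M, serially diluted in medium from 10−2 M DMSO stock; triplicates. Viability by MTT (3 h), formazan in 2-propanol/HCl read at 540 nm; IC50 by sigmoidal curve fitting.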

[3] = test system: HCT-116; assay: Cytotoxicity against human HCT116 cells after 48 hrs by MTT assay; conditions: HCT-116, 48 h; method in brief: as §1

Row | Compound | IC50 [1] | IC50 [2] | IC50 [3]
1 | CC(C)=CC(=O)NCCc1c2c3c(ccnc3c3ncsc13)-c1ccccc1N2 | 11.8 µM | 8.02 µM | 14.4 µM
2 | CC(C)=CC(=O)NCCc1c2c(c3nccc4c3c1Nc1ccccc1-4)NC(=O)CS2 | > 10 µM | 9.99 µM | 19 µM
3 | C/C=C(\C)C(=O)Nc1cc2cc(O)c3nccc4c5ccccc5n1c2c34 | > 10 µM | > 10 µM | 18.9 µM
4 | CC(C)=CC(=O)Nc1cc2cc(O)c3nccc4c5ccccc5n1c2c34 | 6 µM | 8.48 µM | 4.32 µM
5 | C/C=C(\C)C(=O)NCCc1c2c3c(ccnc3c3ncsc13)-c1ccccc1N2 | > 10 µM | 3.3 µM | > 10 µM
6 | C/C=C(\C)C(=O)NCCc1c2c(c3nccc4c3c1Nc1ccccc1-4)NC(=O)CS2 | > 10 µM | > 10 µM | > 10 µM
7 | O=C1c2cccnc2-c2nccc3c2c1nc1ccccc13 [ASCIDIDEMIN] | 0.38 µM | 0.1 µM | 0.25 µM
